Assay results from ChEMBL document CHEMBL3616400, “Design, Synthesis, and Evaluation of Triazole Derivatives That Induce Nrf2 Dependent Gene Products and Inhibit the Keap1-Nrf2 Protein-Protein Interaction” (J Med Chem, 2015).
Activity calls are given as the source filed them. The calls are words filed in the database; no cut-off is given here.

Tests used:
[1] = target: T1, Nuclear factor erythroid 2-related factor 2 (Mus musculus) (UniProt Q60795); assay: Activation of Nrf2 in mouse Hepa1c1c7 cells assessed as increase of HO-1 expression at 10 uM after 6 hrs by Western blot analysis; format: cell-based
T1 sequence (whole entry): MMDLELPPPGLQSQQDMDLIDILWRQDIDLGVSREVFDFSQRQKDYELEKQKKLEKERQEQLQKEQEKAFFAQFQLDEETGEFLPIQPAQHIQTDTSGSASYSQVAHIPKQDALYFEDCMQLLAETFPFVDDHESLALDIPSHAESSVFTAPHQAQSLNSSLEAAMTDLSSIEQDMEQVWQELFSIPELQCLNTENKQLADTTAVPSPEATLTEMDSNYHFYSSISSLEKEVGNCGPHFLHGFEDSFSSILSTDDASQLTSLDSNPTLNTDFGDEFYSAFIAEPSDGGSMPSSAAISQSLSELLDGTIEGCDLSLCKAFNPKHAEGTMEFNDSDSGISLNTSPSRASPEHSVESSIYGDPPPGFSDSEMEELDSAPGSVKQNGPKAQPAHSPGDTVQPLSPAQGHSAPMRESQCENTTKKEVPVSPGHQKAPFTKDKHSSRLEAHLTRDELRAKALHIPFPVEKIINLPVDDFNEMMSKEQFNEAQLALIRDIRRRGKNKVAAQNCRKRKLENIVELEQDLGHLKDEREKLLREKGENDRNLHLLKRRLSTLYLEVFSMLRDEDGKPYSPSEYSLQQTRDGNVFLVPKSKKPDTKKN
In short: (§1)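 Hepa1c1c7 cells incubated with test compounds at 10 µM for various exposure times, up to 24 h. Nrf2, HO-1 and NQO1 protein levels assessed by Western blot.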

[2] = target: T1, Nuclear factor erythroid 2-related factor 2 (Mus musculus); assay: Activation of Nrf2 in mouse Hepa1c1c7 cells assessed as increase of NQO1 expression at 10 uM measured before 24 hrs by Western blot analysis; format: cell-based; in short: as §1
[3] = target: T2, Keap1/Nrf2 (Homo sapiens) (UniProt Q16236+Q14145); assay: Inhibition of mCherry labeled Keap1 interaction to ETGE motif from Nrf2 in human HEK293 cells at 10 uM by FRET based assay; format: cell-based
In short: (§2)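 HEK293 cells were co-transfected with EGFP-Nrf2 and Keap1-mCherry. Each cell was imaged by FLIM twice: once basal and once 1 h after 10 µM compound. EGFP lifetime and FRET efficiency were calculated in the cytoplasm. High- and low-FRET-efficiency populations were scored to distinguish DLG-dependent binding from ETGE-dependent binding.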

[4] = Therapeutic index, ratio of GI50 for mouse Hepa1c1c7 cells to CD for activation of Nrf2 in mouse Hepa1c1c7 cells assessed as concentration required to 2 fold induction of NQO1 production; format: cell-based; details: read-out: TI
Mus musculus [5] = species on record: Mus musculus; assay: Increase of Nrf2 protein level in mouse Hepa1c1c7 cells at 10 uM after 24 hrs by Western blot analysis; format: functional, cell-based; in short: as §1
Mus musculus [6] = species on record: Mus musculus; assay: Increase of Nrf2 protein level in mouse Hepa1c1c7 cells at 10 uM by Western blot analysis; format: functional, cell-based; details: TDE = time-dependent effect; in short: as §1
[7] = target: T1, Nuclear factor erythroid 2-related factor 2 (Mus musculus); assay: Activation of Nrf2 in mouse Hepa1c1c7 cells assessed as concentration required to 2 fold induction of NQO1 production after 24 hrs by MTT colorimetric assay; format: cell-based
In short: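 Hepa1c1c7 mouse hepatoma cells exposed to a concentration range for 24 h. NQO1 enzymatic activity measured by colorimetric induction assay. Value reported as CD, the concentration giving a two-fold increase in NQO1 activity.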

[8] = target: T2, Keap1/Nrf2 (Homo sapiens); assay: Inhibition of mCherry labeled Keap1 interaction to DLG motif from Nrf2 in human HEK293 cells at 10 uM by FRET based assay; format: cell-based; in short: as §2
[9] = Cytotoxicity against mouse Hepa1c1c7 cells assessed as cell viability at 200 uM after 24 to 48 hrs by SRB assay; format: cell-based; details: read-out: Activity
In short: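 Hepa1c1c7 cells exposed to compounds at up to 200 µM for 24 and 48 h. Viability determined by sulforhodamine B assay.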

Mus musculus [10] = species on record: Mus musculus; assay: Increase of Nrf2 protein level in mouse Hepa1c1c7 cells at 10 uM after 3 to 6 hrs by Western blot analysis; format: functional, cell-based; in short: as §1
Keap1/Nrf2 [11] = target: T3, Keap1/Nrf2 (Homo sapiens, UniProt Q14145); assay: Inhibition of kelch domain of Keap1 (unknown origin) interaction to high affinity ETGE motif from Nrf2 by fluorescence polarization assay; format: protein assay
In short: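 Competitive fluorescence polarization, dose-response format. Keap1 Kelch domain with fluorescein-labelled Nrf2 ETGE peptide FITC-β-DEETGEF-OH. EC50 derived from dose-response curves.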

[12] = target: T2, Keap1/Nrf2 (Homo sapiens); assay: Inhibition of kelch domain of Keap1 (unknown origin) interaction to high affinity ETGE motif from Nrf2 unknown origin) at 100 uM by fluorescence polarization assay; format: protein assay
In short: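 Fluorescence polarization competition. Keap1 Kelch domain with fluorescein-labelled ETGE peptide FITC-β-DEETGEF-OH (β = β-alanine). Displacement measured with a fixed 100 µM inhibitor; percent inhibition reported.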

[13] = target: T2, Keap1/Nrf2 (Homo sapiens); assay: Inhibition of kelch domain of Keap1 (unknown origin) interaction to high affinity ETGE motif from Nrf2 unknown origin) in presence of 0 to 1 % v/v Triton X100 by fluorescence polarization assay; format: protein assay
[14] = target: T1, Nuclear factor erythroid 2-related factor 2 (Mus musculus); assay: Activation of Nrf2 in mouse Hepa1c1c7 cells assessed as induction of NQO1 production at 10 uM after 24 hrs by MTT colorimetric assay relative to control; format: cell-based
In short: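 Hepa1c1c7 mouse hepatoma cells treated at a fixed 10 µM for 24 h. NQO1 enzyme activity read by colorimetric induction assay and expressed as fold induction over control.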

[15] = target: Kelch-like ECH-associated protein 1 (Homo sapiens) (UniProt Q14145); assay: Binding affinity to kelch domain of Keap1 (unknown origin) using high affinity ETGE motif from Nrf2 unknown origin) at 200 uM by fluorescence polarization assay
Keap1/Nrf2 [16] = target: T3, Keap1/Nrf2; assay: Inhibition of Keap1 (unknown origin) interaction to Nrf2; format: protein assay

T3 sequence (Q16236 whole entry, the tested form may be a part): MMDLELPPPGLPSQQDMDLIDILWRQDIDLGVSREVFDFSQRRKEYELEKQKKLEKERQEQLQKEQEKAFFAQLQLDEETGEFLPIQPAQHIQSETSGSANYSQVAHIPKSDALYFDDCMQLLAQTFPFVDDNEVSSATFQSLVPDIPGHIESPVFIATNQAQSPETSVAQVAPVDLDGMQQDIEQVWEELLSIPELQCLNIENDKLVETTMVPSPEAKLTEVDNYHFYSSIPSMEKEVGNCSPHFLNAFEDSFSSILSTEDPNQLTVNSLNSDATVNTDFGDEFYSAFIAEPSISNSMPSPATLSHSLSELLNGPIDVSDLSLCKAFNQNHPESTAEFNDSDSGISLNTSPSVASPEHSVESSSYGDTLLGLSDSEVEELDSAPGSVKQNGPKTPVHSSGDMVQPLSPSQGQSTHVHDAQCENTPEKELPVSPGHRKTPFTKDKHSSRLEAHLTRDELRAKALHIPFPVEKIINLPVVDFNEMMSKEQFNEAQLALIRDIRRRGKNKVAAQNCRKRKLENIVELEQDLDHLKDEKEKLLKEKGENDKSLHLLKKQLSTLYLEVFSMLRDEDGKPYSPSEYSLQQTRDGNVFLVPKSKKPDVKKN
T3 sequence (Q14145 whole entry, the tested form may be a part): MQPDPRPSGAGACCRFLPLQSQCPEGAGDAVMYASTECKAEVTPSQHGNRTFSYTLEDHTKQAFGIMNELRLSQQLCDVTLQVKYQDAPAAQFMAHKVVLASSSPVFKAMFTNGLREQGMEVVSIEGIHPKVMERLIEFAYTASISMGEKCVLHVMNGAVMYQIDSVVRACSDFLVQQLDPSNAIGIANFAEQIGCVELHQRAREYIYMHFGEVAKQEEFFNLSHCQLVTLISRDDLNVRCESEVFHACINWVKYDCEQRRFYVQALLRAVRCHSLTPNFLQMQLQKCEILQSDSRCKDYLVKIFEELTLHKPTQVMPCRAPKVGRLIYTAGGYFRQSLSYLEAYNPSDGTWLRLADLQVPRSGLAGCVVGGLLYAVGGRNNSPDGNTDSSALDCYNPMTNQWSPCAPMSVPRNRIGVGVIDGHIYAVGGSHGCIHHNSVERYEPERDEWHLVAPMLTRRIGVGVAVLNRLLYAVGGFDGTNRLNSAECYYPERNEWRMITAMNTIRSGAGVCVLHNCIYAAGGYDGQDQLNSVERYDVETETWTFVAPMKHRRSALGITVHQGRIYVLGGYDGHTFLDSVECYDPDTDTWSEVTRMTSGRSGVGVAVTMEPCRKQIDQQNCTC
T2 sequence (Q14145 whole entry, looked up): as the sequence (Q14145 whole entry, the tested form may be a part) above
T2 sequence (Q16236 whole entry, looked up): as the sequence (Q16236 whole entry, the tested form may be a part) above
Chain of Kelch-like ECH-associated protein 1 (Homo sapiens) (Q14145 whole entry, the tested form may be a part): as the sequence (Q14145 whole entry, the tested form may be a part) above

| Molecule | Activity [1] | Activity [2] | inhibition [3] | selectivity ratio [4] | Activity (Mus musculus [5]) | Activity (Mus musculus [6]) | CD [7] [µM] | inhibition [8] | viability at 200 µM [9] [%] | Activity (Mus musculus [10]) | EC50 (Keap1/Nrf2 [11]) [µM] | inhibition [12] [%] | inhibition [13] | fold change (FC) [14] | Activity [15] | EC50 (Keap1/Nrf2 [16]) [µM] |
| --- | --- | --- | --- | --- | --- | --- | --- | --- | --- | --- | --- | --- | --- | --- | --- | --- |
| C[S+]([O-])CCCCN=C=S (stereo not given) [SULFORAPHANE] | Active | inactive | inactive | 250 | Active | tde | 0.3 | Active |  |  |  |  |  |  |  |  |
| O=[N+]([O-])c1cccc(-c2cn(-c3cccc(I)c3)nn2)c1 | Active | inactive | inactive | > 1000 | Active | tde | 0.6 | Active | 100 | Active | 7.1 | 67.2 | Active | 4 | Active |  |
| O=C(O)c1cccc(-n2cc(-c3cccc([N+](=O)[O-])c3)nn2)c1 |  |  |  |  |  |  | > 10 |  |  |  | 5 | 80.1 |  | 0.83 |  |  |
| Cc1cccc(-n2cc(-c3cccc([N+](=O)[O-])c3)nn2)c1 | Active | inactive |  |  | Active | tde | 1.3 |  |  |  | 10 | 68.9 |  | 2.2 |  |  |
| O=[N+]([O-])c1cccc(-c2cn(-c3ccccc3)nn2)c1 |  |  |  |  |  |  | > 10 |  |  |  | 20.6 | 66.9 |  | 1.95 |  |  |
| Ac-WRQDIDL-OH |  |  |  |  |  |  |  |  |  |  |  |  |  |  |  | 17.1 |
| CC(C)(C)c1cccc(-n2cc(-c3cccc([N+](=O)[O-])c3)nn2)c1 |  |  |  |  | inactive |  | > 10 |  |  |  | 37.8 | 69.8 |  | 1.93 |  |  |
